Measurements from ChEMBL document CHEMBL1141286, “Benzochromenones from the marine crinoid Comantheria rotula inhibit hypoxia-inducible factor-1 (HIF-1) in cell-based reporter assays and differentially suppress the growth of certain tumor cell lines” (J Nat Prod, 2007).
pIC50: −log10 of the molar value.

Assays:
Malme-3M = assay: Growth inhibition of human MALME-3M cells; assay type: functional
RXF 393 = assay: Growth inhibition of human RXF393 cells; assay type: functional
SF-295 = assay: Growth inhibition of human SF295 cells; assay type: functional
K562 = assay: Growth inhibition of human K562 cells; assay type: functional
NCI-H23 = assay: Growth inhibition of human NCI-H23 cells; assay type: functional
NCI-H522 = assay: Growth inhibition of human NCI-H522 cells; assay type: functional
HCC 2998 = assay: Growth inhibition of human HCC2998 cells; assay type: functional
OVCAR-5 = assay: Growth inhibition of human OVACAR5 cells; assay type: functional
[1] = Growth inhibition of human OVACAR3 cells; assay type: functional
RPMI-8226 = assay: Growth inhibition of human RPMI8226 cells; assay type: functional
OVCAR-8 = assay: Growth inhibition of human OVACAR8 cells; assay type: functional
CCRF-CEM = assay: Growth inhibition of human CCRF-CEM cells; assay type: functional
NCI-H226 = assay: Growth inhibition of human NCI-H226 cells; assay type: functional
M14 = assay: Growth inhibition of human M14 cells; assay type: functional
HCT-116 = assay: Growth inhibition of human HCT116 cells; assay type: functional
DU-145 = assay: Growth inhibition of human DU145 cells; assay type: functional
[2] = Inhibition of luciferase
Procedure, shortened: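 Purified recombinant firefly luciferase (QuantiLum, 46.8 μg mL−1) mixed with compound in passive lysis buffer containing BSA (1 mg mL−1); equal volume of luciferase substrate added, light output read; percentage inhibition relative to DMSO control; concentration-response curves up to 30 μM.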

HOP-62 = assay: Growth inhibition of human HOP62 cells; assay type: functional
[3] = Inhibition of 1,10-phenanthroline-induced HIF1 activation in T47D cells by TK-luciferase assay; assay type: cell-based; details: Homo sapiens
Procedure, shortened: (§1)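 HIF-1 reporter (pHRE-TK-Luc) assays in transfected PC-3 or T47D cells; HIF-1 induced by hypoxia or by the hypoxia mimetic 1,10-phenanthroline (10 μM); compounds at half-log concentrations; luciferase activity measured; IC50 from experiments in triplicate.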

U-251 = assay: Growth inhibition of human U251 cells; assay type: functional
HT-29 = assay: Growth inhibition of human HT29 cells; assay type: functional
KM12 = assay: Growth inhibition of human KM12 cells; assay type: functional
TK-10 = assay: Growth inhibition of human TK10 cells; assay type: functional
OVCAR-4 = assay: Growth inhibition of human OVACAR4 cells; assay type: functional
MDA-MB-231 = assay: Growth inhibition of human MDA-MB-231 cells; assay type: functional
SK-MEL-28 = assay: Growth inhibition of human SK-MEL28 cells; assay type: functional
[4] = Inhibition of HIF1 activation in PC3 cells by TK-luciferase assay; assay type: cell-based; details: Homo sapiens, PC-3; procedure, shortened: as §1
[5] = read-out: Log LC50 (the source's name) (converted)

CCCc1cc(=O)c2c(OC)c3c(OC)cc(O)c(Oc4c(O)cc(OC)c5c(OC)c6c(=O)cc(CCC)oc6cc45)c3cc2o1
GI50 (Malme-3M): 7.41 µM
CC50 (Malme-3M; [5]): 49 µM
TGI (Malme-3M; read-out: Log TGI (converted)): 20.4 µM
GI50 (RXF 393): 1.62 µM
LC50 (RXF 393): 30.2 µM
TGI (RXF 393; read-out: Log TGI (converted)): 5.62 µM
GI50 (SF-295): 5.13 µM
LC50 (SF-295): 50.1 µM
TGI (SF-295; read-out: Log TGI (converted)): 18.6 µM
GI50 (K562): 4.79 µM
CC50 (K562; [5]): 58.9 µM
TGI (K562; read-out: Log TGI (converted)): 14.8 µM
GI50 (NCI-H23): 2.45 µM
CC50 (NCI-H23; [5]): 33.9 µM
TGI (NCI-H23; read-out: Log TGI (converted)): 6.92 µM
GI50 (NCI-H522): 6.61 µM
CC50 (NCI-H522; [5]): 60.3 µM
TGI (NCI-H522; read-out: Log TGI (converted)): 21.9 µM
GI50 (HCC 2998): 13.5 µM
CC50 (HCC 2998; [5]): 56.2 µM
TGI (HCC 2998; read-out: Log TGI (converted)): 27.5 µM
GI50 (OVCAR-5): 7.08 µM
LC50 (OVCAR-5): 100 µM
TGI (OVCAR-5; read-out: Log TGI (converted)): 30.9 µM
GI50 [1]: 2.19 µM
CC50 [1, 5]: 57.5 µM
TGI ([1]; read-out: Log TGI (converted)): 8.71 µM
GI50 (RPMI-8226): 4.9 µM
CC50 (RPMI-8226; [5]): 70.8 µM
TGI (RPMI-8226; read-out: Log TGI (converted)): 21.4 µM
GI50 (OVCAR-8): 4.68 µM
LC50 (OVCAR-8): 100 µM
TGI (OVCAR-8; read-out: Log TGI (converted)): 53.7 µM
GI50 (CCRF-CEM): 2.34 µM
LC50 (CCRF-CEM): > 100 µM
TGI (CCRF-CEM; read-out: Log TGI (converted)): 14.1 µM
GI50 (NCI-H226): 16.2 µM
CC50 (NCI-H226; [5]): 79.4 µM
TGI (NCI-H226; read-out: Log TGI (converted)): 35.5 µM
GI50 (M14): 3.02 µM
LC50 (50% lethal concentration) (M14): 34.7 µM
TGI (M14; read-out: Log TGI (converted)): 11.5 µM
GI50 (HCT-116): 3.39 µM
CC50 (HCT-116; [5]): 34.7 µM
TGI (HCT-116; read-out: Log TGI (converted)): 11.5 µM
GI50 (DU-145): 6.03 µM
CC50 (DU-145; [5]): 43.7 µM
TGI (DU-145; read-out: Log TGI (converted)): 18.6 µM
pIC50 [2]: 5.62
GI50 (HOP-62): 2.57 µM
CC50 (HOP-62; [5]): 28.2 µM
TGI (HOP-62; read-out: Log TGI (converted)): 8.13 µM
pIC50 [3]: 6.10
GI50 (U-251): 4.68 µM
LC50 (U-251): 41.7 µM
TGI (U-251; read-out: Log TGI (converted)): 15.8 µM
GI50 (HT-29): 13.2 µM
CC50 (HT-29; [5]): 79.4 µM
TGI (HT-29; read-out: Log TGI (converted)): 32.4 µM
GI50 (KM12): 13.8 µM
CC50 (KM12; [5]): 69.2 µM
TGI (KM12; read-out: Log TGI (converted)): 30.9 µM
GI50 (TK-10): 17 µM
LC50 (TK-10): 57.5 µM
TGI (TK-10; read-out: Log TGI (converted)): 31.6 µM
GI50 (OVCAR-4): 2.57 µM
LC50 (OVCAR-4): 37.2 µM
TGI (OVCAR-4; read-out: Log TGI (converted)): 8.51 µM
GI50 (MDA-MB-231): 6.31 µM
LC50 (MDA-MB-231): 53.7 µM
TGI (MDA-MB-231; read-out: Log TGI (converted)): 21.4 µM
GI50 (SK-MEL-28): 11.5 µM
CC50 (SK-MEL-28; [5]): 53.7 µM
TGI (SK-MEL-28; read-out: Log TGI (converted)): 24.5 µM
pIC50 [4]: 5.00
